This sample holds only a part of the variants without activity.
B1: tRNA (parent)
chain: GUUCCGUUGGCGUAAUGGUAACGCGUCUCCCUCCUAAGGAGAAGACUGCGGGUUCGAGUCCCGUACGGAACG

Variants of: B1
Assay: yeast fitness relative to wild type (ratio to wild type); higher = fitter; tRNA-Arg(CCU), competitive growth, 37 C, YPD
In short: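 Start and end populations of a pooled competition were compared by 100-nucleotide paired-end sequencing of gene amplicons. The Saccharomyces cerevisiae strains carried tRNA-Arg(CCU) gene variants at the native genomic locus, synthesised with a 3% per-site mutation rate at 69 sites, and competed in YPD at 37°C for 24 hours in six parallel replicates. Darwinian fitness relative to wild type was based on the change in genotype frequencies. Genotypes required ≥ 100 starting reads, and estimates < 0.5 were set to 0.5.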

Row | Variant | yeast fitness
1 | G12A C49A U54A | ≤ 0.5
2 | U13G C27U G44A A57U | ≤ 0.5
3 | C31U A70U | 1.04
4 | C11A U16C U32G G48A C49G C55A | ≤ 0.5
5 | G9C G23C C29U A36C C49G | ≤ 0.5
6 | G6C U59A C60U | ≤ 0.5
7 | U3C A36U G39A G52A | ≤ 0.5
8 | A15G C31U C60A | 0.584
9 | C30A A37U G44C U53A | ≤ 0.5
10 | C4A A14U C34G G56C | ≤ 0.5
11 | G17C C30G C60G G63A A65U C66U | 0.549
12 | G17C C55U | 0.598
13 | G48C G50A G67A | ≤ 0.5
14 | G10C A14G U26A C49U A65U | ≤ 0.5
15 | A14C A40G | 0.596
16 | U8C A15C A57G A69C | ≤ 0.5
17 | C30A A37C G41A A43U G44C | ≤ 0.5
18 | C34G A42G A43U | 0.635
19 | G18C C27U C61A | ≤ 0.5
20 | C5U G12A C60G | ≤ 0.5
21 | C5U G58A C61U A70G | 0.797
22 | U2C U26C C61G G63A A69U | 0.56
23 | G41U A45U C49U C61G | ≤ 0.5
24 | A43U C62U | 1.01

Row | Variant | yeast fitness
25 | U8C A57C | 0.599
26 | U13G C22G | 0.809
27 | C34U C62U | 0.673
28 | G17A A21G U26C C62U | ≤ 0.5
29 | U16C C27U C29A A40G A43C G50U | ≤ 0.5
30 | G6A U47A C61U | 0.57
31 | C29U C33G G52A G58C A70G | ≤ 0.5
32 | C5A G48C G51C U53A | ≤ 0.5
33 | A20U C66A | 0.612
34 | C4A C5U C24G A45U C66U | ≤ 0.5
35 | A15G C29U C34G A40C | 0.694
36 | A14G A36C | 0.561
37 | A20U U26C | 0.89
38 | U8G U35A | ≤ 0.5
39 | C5G U16C A20G | ≤ 0.5
40 | U28G C34A U35C | ≤ 0.5
41 | G25C C49U G63A | 0.83
42 | G18C C24G C46G | ≤ 0.5
43 | U13A C27U C31U | 0.673
44 | A14G A42G G51C | ≤ 0.5
45 | C33U G44C | 0.601
46 | U13C A15G A21G U47G A65C | ≤ 0.5
47 | A65C | 1.01
48 | C11A U16C | 0.644

Row | Variant | yeast fitness
49 | G9C A14C C66U | ≤ 0.5
50 | A20U G38C C49A | ≤ 0.5
51 | A15G C27A | 0.786
52 | A20U A37G C66A A69U | ≤ 0.5
53 | U2C G12A A15G A43U C62G | ≤ 0.5
54 | C11G C30A G52A A65U | ≤ 0.5
55 | U19C C30A U47C | 0.693
56 | U8C C22A A36C G63A G67C | ≤ 0.5
57 | G17A A20G U28A U35A A70C | ≤ 0.5
58 | C4U G9C C33G U54C | ≤ 0.5
59 | A20C A40G A65G | 0.57
60 | C5U C46G A65G | 0.661
61 | A15C G23C C55A A65G | ≤ 0.5
62 | U3C C31U U54A | 0.583
63 | A42U C55U C66U | ≤ 0.5
64 | A14C C30A A69U | ≤ 0.5
65 | U16C C22U C33G C55G | 0.53
66 | G25A G41A C61A A65U | ≤ 0.5
67 | C5G A42U G63A | 0.531
68 | G10C A45U G48C | 0.53
69 | U26C C27G C34G G67A | ≤ 0.5
70 | C4G U26C | 0.993
71 | C5A U19C | 1.08
72 | A36C A37G G56A | ≤ 0.5

Row | Variant | yeast fitness
73 | U32A A40U G41C C46A G52A | 0.656
74 | C4G G9A A45C A57C G58C | ≤ 0.5
75 | C30U U32A A36U A37U C62U A69U | ≤ 0.5
76 | C24U G68U | 0.892
77 | C27G A45G C61U A69U | ≤ 0.5
78 | C33U A65U C66U | ≤ 0.5
79 | U8C A20G C34G A37G G44A | 0.627
80 | G6A U28A G51A A57U | ≤ 0.5
81 | C4G G6A C24U A40U C49A | ≤ 0.5
82 | G10C U26A C34G | ≤ 0.5
83 | C5G C30G G38C G56C | 0.621
84 | U2G G6A C31G C33U U59G C66U G68A | ≤ 0.5
85 | U7A G9C G17C G48A A69C | ≤ 0.5
86 | U16C C34G G44A A65U | ≤ 0.5
87 | G9A C66A | 0.775
88 | C33G G44A U47C A57G | ≤ 0.5
89 | U3A C11U U35C A65C | ≤ 0.5
90 | C31U U53A | 0.656
91 | G6A G9C G44C | 0.605
92 | A37U G39C G48A U53G | ≤ 0.5
93 | U3G C5A G63A | ≤ 0.5
94 | A21G G25A G39C C62U | ≤ 0.5
95 | U35C C62U | 0.882
96 | U28C C61U A69U | 0.727

Row | Variant | yeast fitness
97 | U7G C55G G68C | 0.6
98 | C34G A40C G44A | ≤ 0.5
99 | U19C A21U A40U | 0.641
100 | G9A A37C A45U | ≤ 0.5
101 | G12A C22G A43G C55A | ≤ 0.5
102 | C29G C46U A57G | 0.642
103 | G23C C27U G56A G63C | 0.573
104 | G6A U7G U26C G52A C55U | ≤ 0.5
105 | G39A C61G A70U | ≤ 0.5
106 | U8A A20U C34U A45C | 0.567
107 | C5G U19C U35A A43C | ≤ 0.5
108 | C4U C33A U54C | ≤ 0.5
109 | U8C C22G C49U U64C | 0.679
110 | U8A A14C C31A G41C C49A G56A G63A G67A | ≤ 0.5
111 | G17C U19C A40G U47G | ≤ 0.5
112 | A42C U47C A69U | 0.821
113 | G18A A21C G39A C55U C60G A69U | 0.523
114 | C5A C27A C34G | 0.507
115 | G10C C31U | 0.78
116 | U16C C24G U32A G56A | 0.544
117 | A36U A40U | 0.591
118 | A37C G51A | 0.605
119 | C5U G52A | 0.697
120 | C5A C49U | 0.848

Row | Variant | yeast fitness
121 | C49U A65U | 0.91
122 | U7C C27A U64G | ≤ 0.5
123 | C5A U16C C22U G63A | 0.553
124 | U47G U64C | 0.622
125 | U8C C22U | 0.768
126 | C5U G18A A40U U47C G68A | 0.617
127 | A20G C24U C46U | 0.733
128 | U19C A20G G67A A69U | ≤ 0.5
129 | C11U A15G A43U | 0.666
130 | G10A G12A C34U A45U C49G | ≤ 0.5
131 | G6A C22G A69C | 0.591
132 | U13C C62G | 0.804
133 | C29G C31G C46G C55U A65U | 0.627
134 | U8A G18A G41C A57G | ≤ 0.5
135 | C5G C29G G41C A57U | ≤ 0.5
136 | U26A A43U A65U | 0.618
137 | C4G C5G C31A U35C | ≤ 0.5
138 | C22G A42C A70U | 0.671
139 | C24U C30G A45C A70C | ≤ 0.5
140 | G17A C33U | 0.607
141 | C11U C61G | 0.638
142 | G6A A20G C24U | 0.612
143 | A20C U28C C30A G44C A45G C55A G63C | ≤ 0.5
144 | U3C U54C G67C | ≤ 0.5

Row | Variant | yeast fitness
145 | C5A G17A A40G C46A | ≤ 0.5
146 | G38C U53C A57U | ≤ 0.5
147 | A15G G44C A65C | ≤ 0.5
148 | U3C U8A C66A | 0.529
149 | C30U A40C C49G | ≤ 0.5
150 | C11A A40G C66U | ≤ 0.5
151 | C5U A69C | 0.865
152 | U16C U35C | 0.609
153 | A21G G38C | 0.674
154 | A14C C62G C66U | ≤ 0.5
155 | C30U C66G A70G | ≤ 0.5
156 | A14C C22G G25C G44A | ≤ 0.5
157 | A20U U28G C30U U32G C34G | ≤ 0.5
158 | U26A A43G A69C | 0.649
159 | A15G U16A A20G A42G | 0.577
160 | C24A U35G G52A U64A | 0.514
161 | U13A A43U G50A U54G G68C | ≤ 0.5
162 | C4G U16A A36C U54G C60U A70G | ≤ 0.5
163 | G10A U13G C27U C46G A69C | 0.506
164 | G18U U26A C49U G50C | ≤ 0.5
165 | G56C | 0.663
166 | A42C C46G | 0.753
167 | U7A G10U | 0.614
